Reference: ChEMBL document CHEMBL5661986, “Discovery of the SMYD3 Inhibitor BAY-6035 Using Thermal Shift Assay (TSA)-Based High-Throughput Screening” (SLAS Discov, 2021)
pIC50: −log10 of the molar value. Activity calls are given as the source filed them. No cut-off for these calls is given here.

Tests used:
[1] = Lipophilicity, log D of the compound at pH 7.5; type: physicochemical; conditions: buffer
[2] = biological target: T1, Histone-lysine N-methyltransferase SMYD3 (Homo sapiens) (UniProt Q9H7B4); test: Binding affinity to recombinant human SMYD3 expressed in Escherichia coli assessed as change in enthalpy at 0.3 mM by isothermal titration calorimetry
T1 sequence (whole entry): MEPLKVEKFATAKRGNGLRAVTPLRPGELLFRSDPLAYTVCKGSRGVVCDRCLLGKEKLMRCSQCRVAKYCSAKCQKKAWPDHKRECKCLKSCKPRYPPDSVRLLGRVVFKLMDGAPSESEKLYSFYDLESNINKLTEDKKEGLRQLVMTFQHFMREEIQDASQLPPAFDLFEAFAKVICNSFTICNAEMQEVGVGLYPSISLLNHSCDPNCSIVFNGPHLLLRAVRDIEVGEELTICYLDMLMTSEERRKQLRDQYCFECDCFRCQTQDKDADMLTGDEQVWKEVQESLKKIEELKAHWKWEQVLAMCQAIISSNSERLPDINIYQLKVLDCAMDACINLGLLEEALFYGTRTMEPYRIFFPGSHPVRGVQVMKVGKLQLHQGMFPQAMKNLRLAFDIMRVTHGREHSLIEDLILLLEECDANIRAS
In short: (§1)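 Syringe held compound at 0.3 mM in 20 mM HEPES pH 7.4, 150 mM NaCl, 0.005% Tween 20, 2.5% DMSO; eight 4 µL injections at 180 s intervals into SMYD3.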

[3] = test system: Histone-lysine N-methyltransferase SMYD3 (Homo sapiens), Q9H7B4 [UNDEFINED MUTATION]; test: (§2) Inhibition of SMYD3 catalytic inactive mutant co-expressed with HA-tagged MAP3K2 transfected in human HeLa cells assessed as reduction of MAP3K2-K260me3 level incubated for 20 hrs by Western blotting analysis; type: cell-based
In short: (§3)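 After 4 h, compound or DMSO for 20 h. Lysates immunoblotted for MAP3K2-K260me3 (in-house antibody), HA, SMYD3 and MAP3K2 with infrared secondaries. K260me3 signal normalized to HA; three technical replicates, mean ± SEM, nonlinear fit.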

[4] = biological target: Histone-lysine N-methyltransferase SMYD3 (Homo sapiens, UniProt Q9H7B4); test: as §2; type: cell-based; in short: as §3
[5] = biological target: T1, Histone-lysine N-methyltransferase SMYD3 (Homo sapiens); test: Binding affinity to recombinant human SMYD3 expressed in Escherichia coli assessed as change in gibbs binding free energy by isothermal titration calorimetry; in short: as §1
[6] = biological target: T2, Histone-lysine N-methyltransferase SMYD3 (Homo sapiens, UniProt Q9H7B4); test: Binding affinity to recombinant human SMYD3 expressed in Escherichia coli at varying 3H SAM substrate concentration of upto 3.5 uM with 10 fold Km concentration by scintillation proximity assay
T2 sequence (Q9H7B4 whole entry): T1 sequence (whole entry)
In short: (§4)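 SPA, 10 nM SMYD3 methylating biotinylated MAP3K2 249–273 peptide with 3H-SAM in 20 mM Tris pH 9, 2.5 mM DTT, 0.01% Triton X-100; 40 min, 23 °C, GuHCl quench.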

[7] = biological target: T1, Histone-lysine N-methyltransferase SMYD3 (Homo sapiens); test: Binding affinity to recombinant human SMYD3 expressed in Escherichia coli assessed as fold change at varying MAP3K2 substrate concentration of upto 150 uM with 10 fold Km concentration by scintillation proximity assay; in short: as §4
[8] = biological target: Histone-lysine N-methyltransferase ASH1L (Homo sapiens) (UniProt Q9NR48); test: Inhibition of ASH1L (unknown origin)
[9] = biological target: DNA (cytosine-5)-methyltransferase 1 (Homo sapiens) (UniProt P26358); test: Inhibition of DNMT1 (unknown origin)
[10] = biological target: DNMT3A2/3L complex (Homo sapiens) (UniProt Q9Y6K1+Q9UJW3); test: Inhibition of DNMT3A/DNMT3L (unknown origin); type: protein-complex assay
[11] = biological target: Histone-lysine N-methyltransferase, H3 lysine-79 specific (Homo sapiens) (UniProt Q8TEK3); test: Inhibition of DOT1L (unknown origin)
[12] = biological target: Histone acetyltransferase p300 (Homo sapiens) (UniProt Q09472); test: Inhibition of EP300 (unknown origin)
Homo sapiens [13] = organism: Homo sapiens; test: Inhibition of GLP (unknown origin)
[14] = biological target: METTL3/METTL14 (Homo sapiens) (UniProt Q86U44+Q9HCE5); test: Inhibition of METTL3/METTL14 (unknown origin); type: protein-complex assay
[15] = biological target: Histone-lysine N-methyltransferase, H3 lysine-36 specific (Homo sapiens) (UniProt Q96L73); test: Inhibition of NSD1 (unknown origin)
[16] = biological target: Histone-lysine N-methyltransferase NSD2 (Homo sapiens) (UniProt O96028); test: Inhibition of NSD2 (unknown origin)
Homo sapiens [17] = organism: Homo sapiens; test: Inhibition of PRC2 (unknown origin)
[18] = biological target: Protein arginine N-methyltransferase 1 (Homo sapiens) (UniProt Q99873); test: Inhibition of PRMT1 (unknown origin)
[19] = biological target: Protein arginine N-methyltransferase 5 (Homo sapiens) (UniProt O14744); test: Inhibition of PRMT5 (unknown origin)
[20] = biological target: Histone-lysine N-methyltransferase SETD7 (Homo sapiens) (UniProt Q8WTS6); test: Inhibition of SETD7 (unknown origin)
[21] = biological target: N-lysine methyltransferase KMT5A (Homo sapiens) (UniProt Q9NQR1); test: Inhibition of SETD8 (unknown origin)
[22] = biological target: Histone-lysine N-methyltransferase SETDB1 (Homo sapiens) (UniProt Q15047); test: Inhibition of SETDB1 (unknown origin)
[23] = biological target: N-lysine methyltransferase SMYD2 (Homo sapiens) (UniProt Q9NRG4); test: Inhibition of SMYD2 (unknown origin)
[24] = biological target: Cyclin-dependent kinase 13 (Homo sapiens, UniProt Q14004); test: Inhibition of CDK13 (unknown origin) by using c-myc peptide as substrate in presence of ATP
[25] = biological target: Casein kinase I isoform alpha (Homo sapiens, UniProt P48729); test: Inhibition of CSNK1A1 (unknown origin)
[26] = biological target: Receptor-type tyrosine-protein kinase FLT3 (Homo sapiens, UniProt P36888); test: Inhibition of FLT3 (unknown origin)
[27] = biological target: Phosphatidylinositol 5-phosphate 4-kinase type-2 alpha (Homo sapiens, UniProt P48426); test: Inhibition of human PIP4K2A
[28] = biological target: Vascular endothelial growth factor receptor 2 (Homo sapiens, UniProt P35968); test: Inhibition of KDR (unknown origin) by HTRF assay
[29] = biological target: Diacylglycerol kinase alpha (Mus musculus, UniProt O88673); test: Inhibition of mouse DGK alpha by ADP-Glo assay
HT-29 = test: Antiproliferative activity against human HT-29 cells assessed as inhibition of cell viability measured for 3 to 5 days by alamar blue staining based assay; type: functional
Jurkat = test: Antiproliferative activity against human Jurkat cells assessed as inhibition of cell viability measured for 3 to 5 days by alamar blue staining based assay; type: functional
KYSE-30 = test: Antiproliferative activity against human KYSE-30 cells assessed as inhibition of cell viability measured for 3 to 5 days by alamar blue staining based assay; type: functional
PaTu 8988t = test: Antiproliferative activity against human PaTu 8988t cells assessed as inhibition of cell viability measured for 3 to 5 days by alamar blue staining based assay; type: functional
[30] = biological target: T1, Histone-lysine N-methyltransferase SMYD3 (Homo sapiens); conditions: dose 120.0 µM

Sequence of Histone-lysine N-methyltransferase SETD7 (Homo sapiens) (Q8WTS6 whole entry): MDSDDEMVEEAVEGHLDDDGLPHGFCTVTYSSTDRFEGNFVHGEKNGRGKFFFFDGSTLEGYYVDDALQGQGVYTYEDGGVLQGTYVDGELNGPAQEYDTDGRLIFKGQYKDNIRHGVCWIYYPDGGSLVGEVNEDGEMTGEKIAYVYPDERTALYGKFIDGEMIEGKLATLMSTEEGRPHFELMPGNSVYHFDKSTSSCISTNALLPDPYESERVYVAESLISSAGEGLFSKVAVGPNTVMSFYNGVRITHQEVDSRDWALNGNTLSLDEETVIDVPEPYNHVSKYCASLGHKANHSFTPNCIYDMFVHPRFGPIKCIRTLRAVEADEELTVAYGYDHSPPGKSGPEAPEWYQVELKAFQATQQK
Sequence of Diacylglycerol kinase alpha (O88673 whole entry): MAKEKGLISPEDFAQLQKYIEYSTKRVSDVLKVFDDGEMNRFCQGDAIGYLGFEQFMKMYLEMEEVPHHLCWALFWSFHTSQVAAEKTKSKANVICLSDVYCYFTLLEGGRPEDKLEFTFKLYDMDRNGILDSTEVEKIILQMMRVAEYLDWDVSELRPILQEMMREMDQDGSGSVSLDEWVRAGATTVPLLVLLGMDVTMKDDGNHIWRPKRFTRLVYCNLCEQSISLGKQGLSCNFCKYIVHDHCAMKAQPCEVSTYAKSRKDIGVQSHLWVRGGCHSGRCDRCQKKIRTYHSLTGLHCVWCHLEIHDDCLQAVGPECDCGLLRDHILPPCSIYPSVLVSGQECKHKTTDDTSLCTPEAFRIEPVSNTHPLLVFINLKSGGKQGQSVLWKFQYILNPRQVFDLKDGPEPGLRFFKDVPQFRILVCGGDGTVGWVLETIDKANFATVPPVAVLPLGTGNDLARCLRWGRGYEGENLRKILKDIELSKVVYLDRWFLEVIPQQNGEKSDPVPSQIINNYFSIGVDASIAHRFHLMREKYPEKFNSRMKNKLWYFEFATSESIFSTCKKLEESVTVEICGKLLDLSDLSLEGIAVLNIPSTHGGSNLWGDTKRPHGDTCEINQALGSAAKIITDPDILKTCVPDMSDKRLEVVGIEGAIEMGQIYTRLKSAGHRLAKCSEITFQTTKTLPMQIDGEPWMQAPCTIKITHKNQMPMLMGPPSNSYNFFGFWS
Sequence of Protein arginine N-methyltransferase 1 (Homo sapiens) (Q99873 whole entry, looked up): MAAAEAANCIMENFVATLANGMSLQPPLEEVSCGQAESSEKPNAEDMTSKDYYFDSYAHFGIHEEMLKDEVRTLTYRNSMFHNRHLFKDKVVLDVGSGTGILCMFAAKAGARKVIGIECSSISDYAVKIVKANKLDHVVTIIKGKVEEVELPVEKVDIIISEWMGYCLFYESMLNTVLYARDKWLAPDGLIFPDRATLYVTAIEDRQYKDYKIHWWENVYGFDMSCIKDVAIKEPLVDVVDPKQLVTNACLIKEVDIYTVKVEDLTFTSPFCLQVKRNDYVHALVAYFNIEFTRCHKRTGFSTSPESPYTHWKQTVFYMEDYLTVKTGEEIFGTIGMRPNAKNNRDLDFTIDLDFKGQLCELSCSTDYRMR
Sequence of Cyclin-dependent kinase 13 (Q14004 whole entry, canonical isoform): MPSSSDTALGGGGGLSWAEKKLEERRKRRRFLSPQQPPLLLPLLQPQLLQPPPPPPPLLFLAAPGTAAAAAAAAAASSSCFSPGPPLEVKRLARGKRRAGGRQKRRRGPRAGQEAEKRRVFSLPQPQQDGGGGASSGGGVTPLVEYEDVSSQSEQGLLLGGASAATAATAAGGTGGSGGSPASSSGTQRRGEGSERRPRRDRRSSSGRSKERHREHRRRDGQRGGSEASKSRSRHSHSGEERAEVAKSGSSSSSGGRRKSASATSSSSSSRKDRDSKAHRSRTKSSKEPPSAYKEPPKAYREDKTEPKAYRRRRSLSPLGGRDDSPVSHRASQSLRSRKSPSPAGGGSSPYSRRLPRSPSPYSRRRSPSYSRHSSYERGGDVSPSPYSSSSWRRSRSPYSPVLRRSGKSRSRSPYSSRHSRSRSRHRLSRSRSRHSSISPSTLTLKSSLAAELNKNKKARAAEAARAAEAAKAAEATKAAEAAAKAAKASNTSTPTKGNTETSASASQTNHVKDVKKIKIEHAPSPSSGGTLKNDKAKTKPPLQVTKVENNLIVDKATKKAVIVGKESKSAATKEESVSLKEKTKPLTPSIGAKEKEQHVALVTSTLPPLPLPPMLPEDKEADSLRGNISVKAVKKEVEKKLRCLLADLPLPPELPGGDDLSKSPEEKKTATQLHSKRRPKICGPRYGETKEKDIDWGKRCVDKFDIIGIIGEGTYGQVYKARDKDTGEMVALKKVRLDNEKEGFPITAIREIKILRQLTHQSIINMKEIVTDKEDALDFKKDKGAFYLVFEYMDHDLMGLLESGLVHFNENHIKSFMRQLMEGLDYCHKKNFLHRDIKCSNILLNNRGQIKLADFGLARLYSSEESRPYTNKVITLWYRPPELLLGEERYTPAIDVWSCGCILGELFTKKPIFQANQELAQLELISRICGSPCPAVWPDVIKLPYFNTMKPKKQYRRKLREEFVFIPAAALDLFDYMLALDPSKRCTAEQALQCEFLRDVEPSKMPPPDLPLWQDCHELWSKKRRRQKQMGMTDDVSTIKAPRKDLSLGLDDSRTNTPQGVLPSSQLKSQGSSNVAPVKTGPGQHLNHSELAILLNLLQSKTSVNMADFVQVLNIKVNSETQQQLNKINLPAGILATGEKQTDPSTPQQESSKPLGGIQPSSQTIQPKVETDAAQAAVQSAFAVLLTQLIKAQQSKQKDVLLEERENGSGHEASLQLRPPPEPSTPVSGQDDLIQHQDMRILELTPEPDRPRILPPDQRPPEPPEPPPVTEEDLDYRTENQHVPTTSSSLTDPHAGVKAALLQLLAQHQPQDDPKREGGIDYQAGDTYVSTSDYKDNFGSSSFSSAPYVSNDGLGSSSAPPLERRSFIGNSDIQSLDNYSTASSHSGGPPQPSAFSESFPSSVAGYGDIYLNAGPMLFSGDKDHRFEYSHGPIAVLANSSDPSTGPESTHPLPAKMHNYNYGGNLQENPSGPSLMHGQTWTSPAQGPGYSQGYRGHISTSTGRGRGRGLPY
Sequence of Phosphatidylinositol 5-phosphate 4-kinase type-2 alpha (P48426 whole entry): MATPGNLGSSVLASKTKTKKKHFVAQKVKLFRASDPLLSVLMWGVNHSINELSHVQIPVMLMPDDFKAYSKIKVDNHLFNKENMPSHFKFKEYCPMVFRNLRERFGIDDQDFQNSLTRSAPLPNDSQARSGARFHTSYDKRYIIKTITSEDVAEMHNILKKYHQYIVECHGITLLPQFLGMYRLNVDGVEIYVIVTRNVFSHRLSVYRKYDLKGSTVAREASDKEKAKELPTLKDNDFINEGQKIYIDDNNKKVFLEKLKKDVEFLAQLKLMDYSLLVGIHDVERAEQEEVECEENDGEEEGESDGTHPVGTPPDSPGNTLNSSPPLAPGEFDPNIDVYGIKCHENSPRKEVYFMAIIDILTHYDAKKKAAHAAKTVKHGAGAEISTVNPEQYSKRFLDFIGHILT
Sequence of DNMT3A2/3L complex (Homo sapiens) (Q9UJW3 whole entry, looked up): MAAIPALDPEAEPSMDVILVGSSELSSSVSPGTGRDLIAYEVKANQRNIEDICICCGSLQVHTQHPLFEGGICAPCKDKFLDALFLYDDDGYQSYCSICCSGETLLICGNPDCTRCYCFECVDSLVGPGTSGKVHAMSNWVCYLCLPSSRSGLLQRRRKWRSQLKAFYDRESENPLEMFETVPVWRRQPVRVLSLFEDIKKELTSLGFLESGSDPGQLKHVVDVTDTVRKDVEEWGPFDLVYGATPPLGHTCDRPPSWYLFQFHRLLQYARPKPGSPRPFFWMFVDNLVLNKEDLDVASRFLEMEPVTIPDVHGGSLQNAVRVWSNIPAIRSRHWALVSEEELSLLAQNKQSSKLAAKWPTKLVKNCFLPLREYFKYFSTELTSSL
Sequence of DNMT3A2/3L complex (Homo sapiens) (Q9Y6K1 whole entry, looked up): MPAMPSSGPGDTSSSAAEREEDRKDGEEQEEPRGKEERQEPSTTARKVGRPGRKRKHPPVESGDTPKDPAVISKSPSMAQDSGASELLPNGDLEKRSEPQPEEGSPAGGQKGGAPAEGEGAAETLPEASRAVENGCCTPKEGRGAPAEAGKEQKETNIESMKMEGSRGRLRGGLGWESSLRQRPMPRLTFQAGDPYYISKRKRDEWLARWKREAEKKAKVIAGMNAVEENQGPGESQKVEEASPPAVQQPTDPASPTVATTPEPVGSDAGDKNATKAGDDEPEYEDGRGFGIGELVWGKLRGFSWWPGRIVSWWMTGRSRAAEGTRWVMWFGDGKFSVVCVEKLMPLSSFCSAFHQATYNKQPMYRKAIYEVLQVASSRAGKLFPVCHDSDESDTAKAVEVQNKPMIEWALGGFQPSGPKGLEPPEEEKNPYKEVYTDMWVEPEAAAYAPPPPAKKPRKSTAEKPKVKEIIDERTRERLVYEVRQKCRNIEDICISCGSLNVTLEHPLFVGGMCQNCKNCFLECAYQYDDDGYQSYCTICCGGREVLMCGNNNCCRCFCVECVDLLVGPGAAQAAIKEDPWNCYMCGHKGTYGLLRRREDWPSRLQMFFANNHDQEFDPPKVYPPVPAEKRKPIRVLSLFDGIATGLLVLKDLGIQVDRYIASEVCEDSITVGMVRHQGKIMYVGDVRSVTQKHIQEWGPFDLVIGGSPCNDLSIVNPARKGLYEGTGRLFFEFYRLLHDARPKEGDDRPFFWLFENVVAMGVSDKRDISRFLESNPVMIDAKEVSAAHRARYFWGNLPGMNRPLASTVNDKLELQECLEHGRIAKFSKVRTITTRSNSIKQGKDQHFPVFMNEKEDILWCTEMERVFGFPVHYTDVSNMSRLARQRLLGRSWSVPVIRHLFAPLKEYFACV
Sequence of Casein kinase I isoform alpha (P48729 whole entry, canonical isoform): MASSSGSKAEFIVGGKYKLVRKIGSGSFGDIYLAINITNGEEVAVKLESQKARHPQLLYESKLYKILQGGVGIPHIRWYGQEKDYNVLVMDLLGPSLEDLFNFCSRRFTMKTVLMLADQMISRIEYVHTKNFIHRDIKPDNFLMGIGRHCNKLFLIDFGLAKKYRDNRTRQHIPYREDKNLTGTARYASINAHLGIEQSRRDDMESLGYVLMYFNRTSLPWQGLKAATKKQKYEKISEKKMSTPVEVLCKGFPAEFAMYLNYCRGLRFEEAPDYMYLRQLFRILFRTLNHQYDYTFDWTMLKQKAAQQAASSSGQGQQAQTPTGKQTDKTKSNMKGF

logD [1]: 1.9
deltaH [2]: -4.2 kcal/mol
inhibition [3]: Dose-Dependent Effect
pIC50 [4]: 6.74
deltaG [5]: -9.2 kcal/mol
IC50 [6]: Not Active
fold change (FC) [7]: 4
inhibition [8]: inactive
inhibition [9]: inactive
inhibition [10]: inactive
inhibition [11]: inactive
inhibition [12]: inactive
inhibition (Homo sapiens [13]): inactive
inhibition [14]: inactive
inhibition [15]: inactive
inhibition [16]: inactive
inhibition (Homo sapiens [17]): inactive
inhibition [18]: inactive
inhibition [19]: inactive
inhibition [20]: inactive
inhibition [21]: inactive
inhibition [22]: inactive
inhibition [23]: inactive
pIC50 [24]: < 4.70
pIC50 [25]: < 4.70
pIC50 [26]: < 4.70
pIC50 [27]: < 4.70
pIC50 [28]: < 4.70
pIC50 [29]: < 4.70
pIC50 (HT-29): < 5.00
pIC50 (Jurkat): < 5.00
deltaTm [30]: 8.34 K
Compound: C[C@H]1CC(=O)Nc2cc(C(=O)NCCC3CC3)ccc2N1C(=O)N1CC2CC2C1 (some centres undefined)
pIC50 (KYSE-30): < 5.00
pIC50 (PaTu 8988t): < 5.00
